Most compounds without a hit are left out; they make up all but 3.4% or so of the library.
IMP-1 inhibitor – blocks Pseudomonas aeruginosa IMP-1 metallo-beta-lactamase | purified IMP-1, nitrocefin hydrolysis, epi-absorbance fluorescence | inhibition, % at 5.6 µM | hit rate 0.45% among 290,000 | AID 1556;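 active means inhibition above the mean plus 3 SD of all compounds in the same screening run, cut at about 4.5% in these data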;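 further: 0% = IMP-1 with DMSO and 100% = DMSO wells lacking enzyme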
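Assay system: purified IMP-1; Quantity: IMP-1 0.2 nM before substrate addition; Medium: HEPES buffer pH 7.1 with ZnSO4 and Brij 35; Incubation: 15 min enzyme–compound preincubation, then 25 min nitrocefin reaction, 25 °C; Signal: fluorescence quenching readout, ex 480/em 530 nm; Controls: DMSO with and without IMP-1; Repeats: singlicate testing.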
VIM-2 inh – inhibitors of Pseudomonas aeruginosa VIM-2 metallo-beta-lactamase; hit rate 0.89% among 290,000; inhibition, % at 5.6 µM; purified VIM-2, nitrocefin hydrolysis, epi-absorbance fluorescence;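 active means inhibition above the mean of all tested compounds plus 3 SD, cutoff set per screening run, cut at about 7.5% in these data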;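 further: red hydrolysis product quenches plate fluorescence so inhibitors raise well fluorescence; 0% = enzyme with DMSO and 100% = DMSO without enzyme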
MEKK3 PB1 HTS – modulators (inhibitors or enhancers) of MEK5 binding to human MEKK3 PB1 domain | Q99759 | bead-based flow cytometry, Alexa488-MEK5 binding to MEKK3; actives lie on both sides; 0 = blocked by unlabeled MEK5, 100 = vehicle | binding response (% of control), % at 10 µM | hit rate 1.4% among 290,000 | AID 1529;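 active means binding response more than 3 SD above or below the average of its plate-row segment, actives on both sides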;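 further: Alexa488 bead fluorescence after subtracting the streptavidin-only scavenger bead signal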
Target sequence (Q99759 whole entry, looked up, the tested form may be a part): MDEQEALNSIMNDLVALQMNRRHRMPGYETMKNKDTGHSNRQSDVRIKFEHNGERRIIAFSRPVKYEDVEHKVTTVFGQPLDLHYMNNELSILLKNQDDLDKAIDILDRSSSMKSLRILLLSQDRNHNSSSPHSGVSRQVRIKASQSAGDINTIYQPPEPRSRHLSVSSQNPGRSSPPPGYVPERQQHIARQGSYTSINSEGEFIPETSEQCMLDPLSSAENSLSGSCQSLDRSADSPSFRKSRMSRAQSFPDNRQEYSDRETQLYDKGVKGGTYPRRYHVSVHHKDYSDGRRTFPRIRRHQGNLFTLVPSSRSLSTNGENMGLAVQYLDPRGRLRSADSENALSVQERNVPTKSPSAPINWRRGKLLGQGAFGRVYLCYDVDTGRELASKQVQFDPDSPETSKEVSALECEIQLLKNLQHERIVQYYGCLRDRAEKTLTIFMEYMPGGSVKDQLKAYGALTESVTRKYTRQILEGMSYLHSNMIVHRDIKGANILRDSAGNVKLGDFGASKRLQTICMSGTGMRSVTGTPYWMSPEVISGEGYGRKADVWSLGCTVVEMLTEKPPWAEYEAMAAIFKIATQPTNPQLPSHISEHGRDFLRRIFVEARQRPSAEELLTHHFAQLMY
MEKK2wt PB1 HTS – raises or lowers MEK5 binding to wildtype human MEKK2 PB1 domain | bead flow cytometry, Alexa488-MEK5 binding to MEKK2 WT; actives lie on both sides | Q9Y2U5 | binding response (% of control), % at 10 µM | hit rate 1.1% among 290,000; in the data active means binding response below about 67% or above about 130%
MEKK2 mut-MEK5 – signal of MEK5 binding to mutant human MEKK2 PB1 domain; bead flow cytometry, Alexa488-MEK5 binding to MEKK2 mutant; percent response, % at 10 µM; hit rate 0.35% among 290,000; in the data active means percent response above about 24%, passing the limit was not always enough
MEKK2wt confirm – raises or lowers MEK5 binding to wildtype human MEKK2, retest. shares compounds with MEKK3 PB1 HTS. bead flow cytometry, Alexa488-MEK5 binding to MEKK2 WT; actives lie on both sides. binding response (% of control), % at 10 µM. hit rate 2.4% among 5,900; in the data active means binding response below about 16% or above about 210%; inactive means in between
MEKK2mut confirm – signal of MEK5 binding to mutant human MEKK2, retest. bead flow cytometry, Alexa488-MEK5 binding to MEKK2 mutant. AID 1893. shares compounds with MEKK3 PB1 HTS. percent response, % at 10 µM. hit rate 2% among 5,900; in the data active means percent response mostly above about 71%, no sharp cut-off; inactive means mostly below about 38%;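 further: higher means compound restores mutant binding toward wildtype level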
MEKK3-MEK5 inh – confirmation of inhibitors of MEK5 binding to human MEKK3 | shares compounds with MEKK3 PB1 HTS | bead flow cytometry, Alexa488-MEK5 binding to MEKK3; active compounds read low | binding response (% of control), % at 10 µM | hit rate 1.8% among 5,900 | AID 1894;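 active means binding response below 72% of control, or above a set upper limit, though filed actives all read lower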;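 further: 100% = DMSO only wells and 0% = binding blocked by excess unlabeled MEK5; lower values mean stronger disruption of MEK5 binding to MEKK3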
* = called active by the depositor; . = not tested or not shown; [ ] = another dose, or the depositor's remark.

SMILES	IMP-1 inhibitor	VIM-2 inh	MEKK3 PB1 HTS	MEKK2wt PB1 HTS	MEKK2 mut-MEK5	MEKK2wt confirm	MEKK2mut confirm	MEKK3-MEK5 inh
Cc1cc(NC(=O)CCN2CCN(C/C=C/c3ccccc3)CC2)ccc1Br	-4	-2	112	149*	18	152	20	109
CC(=O)c1ccc(NC(=O)C(C)n2c3ccccc3c3nc(=O)cc(C)n32)cc1 (configuration not stated)	0	-1	44*[inhibitor]	52	-17	103	-3	103
CCc1ccc(C(=O)NCc2ccc(Cl)cc2)cc1	-3	-1	71*[inhibitor]	97	-1	98	-1	102
CCc1ccc(NC(=S)NC2CC3CCCC(C2)N3Cc2ccccc2)cc1 (configuration not stated)	-5	-3	104	132	22	.	.	.
O=C(O)c1ccc(NC(=O)C2C3CCC(O3)C2C(=O)O)cc1 (configuration not stated)	0	1	107	103	1	.	.	.
COc1ccc(NC(=O)c2cc(C)nc3ccccc23)c(OC)c1	-2	1	100	93	-2	.	.	.
O=C(NCc1ccccn1)c1cc(-c2ccc(Cl)cc2)oc1C(F)(F)F	-4	-3	103	99	1	.	.	.
O=c1c(/C=C(\O)c2ccc(F)cc2)nc2ccccc2n1-c1ccccc1	1	-3	83	45*[inhibitor]	1	66	-21	94
O=C(NCCN1C(=O)S/C(=C\c2ccc(OC(F)F)cc2)C1=O)[C@@H]1CCCN1C(=O)c1cccs1	-2	0	131*	104	0	108	11	104
Cc1ccc(N(CC(=O)NCc2ccccc2)C(=O)CCC(=O)Nc2ccccn2)cc1C	-2	-1	102	96	-4	.	.	.
O=C(CSc1ccc(Cl)cc1)Nc1ccc(C2SCCS2)cc1	-3	0	103	104	1	.	.	.
N#Cc1ccc(C(=O)Nc2ccc(N3CCN(C(=O)c4ccco4)CC3)cc2)c(F)c1	-1	0	94	92	-8	.	.	.
NCCCC[C@@H]1NC(=O)c2cc([N+](=O)[O-])cc(F)c2NCCCC[C@@H](C(N)=O)NC(=O)CNC1=O	-4	1	113	135*	12	104	2	103
O=C(c1cc(Cl)ccc1Cl)N1CCOCC1	-3	-1	0.0*[inhibitor]	-4.0*[inhibitor]	-21	106	13	102
COc1ccccc1-c1c(NC(=O)c2ccco2)n(C)c2ccccc2c1=O	-1	-3	97	101	3	.	.	.
CCOC(=O)Cc1csc(NC(=S)NC(=O)c2cccc([N+](=O)[O-])c2)n1	-3	0	139*	108	1	106	4	103
C#CCOCCOCCOCCNc1nc(N2CCN(C(=O)C(Cc3cc4ccccc4[nH]3)n3cc(C(N)C(C)CC)nn3)CC2)nc(N2CCN(C(=O)C(Cc3cc4ccccc4[nH]3)n3cc(C(N)C(C)CC)nn3)CC2)n1 (configuration not stated)	1	1	110	254*	105*	254*	107*	111
CCOC(=O)C1CCN(C(=O)CSc2ccc(Cl)cc2)CC1	-2	-1	129*	108	1	100	-5	100
Cc1ccc(Nc2ncnc3c2nnn3Cc2ccccc2)cc1	-2	-3	132*	134	29	104	1	103
CN1C(C(=O)NCc2cccc(C(F)(F)F)c2)CC2Cn3c(nc4cc5ccccc5cc43)C21 (configuration not stated)	.	.	96	95	2	.	.	.
CCN(CC)c1ccc2cc(C(N)=O)c(=O)oc2c1	1	2	104	98	-2	.	.	.
O=C(C[n+]1cnn(CC(=O)c2ccc(Cl)cc2Cl)c1)c1ccc([N+](=O)[O-])cc1	-1	-1	101	157*	24	122	5	105
Cc1ccc(Nc2cc(C)nc(NCc3ccccc3)n2)cc1	-2	1	116	151*	6	183	40	108
O=C(COC(=O)c1c2c(nc3ccccc13)CCCC2)Nc1ccc2c(c1)OCO2	-3	-3	102	100	6	.	.	.
CC(=O)n1c(-c2ccccc2)c(CO)c2ccccc21	-2	-1	100	95	-1	.	.	.
SMILES	IMP-1 inhibitor	VIM-2 inh	MEKK3 PB1 HTS	MEKK2wt PB1 HTS	MEKK2 mut-MEK5	MEKK2wt confirm	MEKK2mut confirm	MEKK3-MEK5 inh
COc1cccc(C(C)NC(=O)Nc2cc(Cl)ccc2OC)c1 (configuration not stated)	-1	-2	100	101	0	.	.	.
COc1ccc(C(=O)N/C(=C\c2ccco2)C(=O)NCCCn2ccnc2)cc1	0	-3	107	102	0	.	.	.
Cc1cc(C)n(-c2nc(NCCN(C)C)c3c4c(sc3n2)CCCC4)n1	-2	-1	88	147*	28	137	31	105
CN(C)CCCNc1cc(C(C)(C)C)nc2c(-c3ccccc3)cnn12	0	1	88	156*	22	168	51	103
CN1CCN(c2ccc(Cl)cc2NC(=O)/C=C/c2cccc(F)c2)CC1	-1	2	103	149*	18	151	37	106
COc1ccc(S(=O)(=O)N2CCCCCC2)cc1NC(=O)Cc1ccccc1F	-1	1	75*[inhibitor]	79	-19	104	0	102
CN(C(=O)COC(=O)c1cccc(NS(=O)(=O)c2ccc(F)c(F)c2)c1)C1CCS(=O)(=O)C1 (configuration not stated)	-1	-1	96	94	-7	.	.	.
COc1cccc(NC(=O)CSc2nc3c(sc4ccccc43)c(=O)n2CCN(C)C)c1	-1	3	103	147*	28	143	26	107
Cc1cccc(C(=O)N(Cc2cccs2)C2CCS(=O)(=O)C2)c1 (configuration not stated)	-3	-3	102	100	3	.	.	.
O=C1N=c2ccccc2=C1c1sc(=O)[nH]c1O	-1	3	94	92	-2	.	.	.
COc1ccc(CNC[C@@H](CCCCN(C)Cc2ccc(OC)cc2)N2C[C@H](c3ccccc3)N(CCc3ccc(Cl)c(Cl)c3)C(=O)C2=O)cc1	-2	-4	111	236*	94*	240*	100*	92
CCCCCCOC(=O)Cc1c(C)nc(N)[nH]c1=O	-1	-2	80	85	-26	.	.	.
CC1(C(=O)NCc2ccccn2)C=CCN1C(=O)c1ccccc1 (configuration not stated)	1	1	50*[inhibitor]	65	1	114	12	110
CCCc1cc(=O)oc2cc(C)cc(OCC(=O)NCCN3CCOCC3)c12	-3	-1	99	101	0	.	.	.
O=C(CN1CCOCC1)Nc1ccccc1Sc1ccc(Cl)cc1	-4	-1	129*	103	0	98	-7	100
CCCn1c(SCC(=O)C(C)(C)C)nc2ccccc21	-4	0	97	92	-3	.	.	.

High-throughput results: PubChem BioAssay, several laboratories
